{"data": "Experimental data from different studies", "observed": "enzyme activity", "action": "inhibitor", "CHEK2": "Serine/threonine-protein kinase Chk2 (CHEK2, Homo sapiens, UniProt O96017)", "CHEK2 R145W": "Serine/threonine-protein kinase Chk2 (CHEK2, Homo sapiens, UniProt O96017, R145W)", "note": "Protocols differ between the studies behind these lines."}
{"Compound": "Cn1c(=O)n(-c2ccc(C(C)(C)C#N)cc2)c2c3cc(-c4cnc5ccccc5c4)ccc3ncc21", "target": "CHEK2", "concentration": "10 µM", "remaining activity": "80%"}
{"Compound": "COc1cc(Nc2cnc(C#N)c(O[C@H](C)CN(C)C)n2)ncc1-c1cnn(C)c1", "target": "CHEK2", "technique": "radiometric", "concentration": "10 µM", "remaining activity": "31%"}
{"Compound": "CC(C)(C)C(=O)c1sc(NC2CCCCC2)nc1N", "target": "CHEK2", "concentration": "10 µM", "remaining activity": "53%"}
{"Compound": "CCCOc1ccc(OC)c(F)c1C(=O)c1ccc(C(=O)N[C@@H]2CNC[C@H]2NC(=O)c2ccc3[nH]ncc3c2)cc1", "target": "CHEK2 R145W", "concentration": "10 µM", "remaining activity": "21%"}
{"Compound": "Nc1nc(Nc2ccccc2)sc1C(=O)c1c(F)cccc1F", "target": "CHEK2", "concentration": "10 µM", "remaining activity": "30%"}
{"Compound": "Cc1ccc(NC(=O)c2ccc(C)c(C(F)(F)F)c2)cc1C#Cc1nn(C2CCC(O)CC2)c2ncnc(N)c12 (stereo not drawn)", "target": "CHEK2 R145W", "concentration": "10 µM", "remaining activity": "102%"}
{"Compound": "FC(F)c1nc2ccccc2n1-c1nc(N2CCOCC2)nc(N2CCOCC2)n1", "target": "CHEK2", "concentration": "10 µM", "remaining activity": "88%"}
{"Compound": "CC(C)(O)[C@H]1CC[C@H](Nc2ccc3ncc(-c4cccc(C(F)(F)F)c4)n3n2)CC1", "target": "CHEK2", "concentration": "1 µM", "remaining activity": "97.4%"}
{"Compound": "Cc1sc(C(=O)NC2COC2)cc1-n1cc(NC(=O)Nc2c(F)cccc2Cl)cn1", "target": "CHEK2", "concentration": "10 µM", "remaining activity": "95.2%"}
{"Compound": "CC(C)(C)c1nc2c(s1)c1nc(N)ncc1c1ccc(NS(=O)(=O)c3c(F)cccc3F)c(F)c12", "target": "CHEK2", "technique": "radiometric", "concentration": "1 µM", "remaining activity": "72%"}
{"Compound": "Cc1cnc(NC2CCOCC2)nc1-n1cnc(C(=O)NC(CN)c2cc(F)cc(Cl)c2)c1 (stereo not drawn)", "target": "CHEK2", "technique": "radiometric", "concentration": "1 µM", "remaining activity": "75%"}
{"Compound": "O=C(Nc1cnn(-c2csc(C(=O)NC3COC3)c2)c1)Nc1ccccc1Cl", "target": "CHEK2", "concentration": "5 µM", "remaining activity": "97.8%"}
